Experimental data as given in ChEMBL document CHEMBL1144620, “Synthesis and biodistribution of new radiolabeled high-affinity choline transporter inhibitors [11C]hemicholinium-3 and [18F]hemicholinium-3” (Bioorg Med Chem Lett, 2007).

Columns and labels:
[1] = Biodistribution in L-Atrium of 9L-glioma bearing rat at 1 to 3 mCi, iv after 5 mins; assay type: ADME, organism-based; details: in vivo
Summary of the method: (§1)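 9L-glioma rats (200–300 g) given 1–3 mCi of [¹¹C]- or [¹⁸F]-labelled tracer iv by tail vein while consciously restrained. At 5 or 20 min they were decapitated under halothane anaesthesia. Tissues were excised and weighed, and decay-corrected radioactivity was counted by gamma counter. Values are %ID/g, averaged over three rats per time point.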

[2] = Biodistribution in urine of 9L-glioma bearing rat at 1 to 3 mCi, iv after 5 mins; assay type: ADME, organism-based; details: in vivo
Summary of the method: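 In 9L-glioma rats injected iv (tail vein, conscious restraint) with 1–3 mCi of radiotracer, urine was drawn by syringe from the bladder at 5 or 20 min. Animals were killed by decapitation under halothane. Decay-corrected radioactivity was gamma-counted and expressed as percent of injected dose (%ID), averaged over three rats.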

Kidney [3] = assay: Biodistribution in kidney of 9L-glioma bearing rat at 1 to 3 mCi, iv after 5 mins; assay type: ADME, organism-based; details: in vivo; summary of the method: as §1
Liver [4] = assay: Biodistribution in liver of 9L-glioma bearing rat at 1 to 3 mCi, iv after 5 mins; assay type: ADME, organism-based; details: in vivo; summary of the method: as §1
Lung [5] = assay: Biodistribution in lung of 9L-glioma bearing rat at 1 to 3 mCi, iv after 5 mins; assay type: ADME, organism-based; details: in vivo; summary of the method: as §1
Brain [6] = assay: Biodistribution in brain of 9L-glioma bearing rat at 1 to 3 mCi, iv after 5 mins; assay type: ADME, organism-based; details: in vivo; summary of the method: as §1
Blood [7] = assay: Biodistribution in blood of 9L-glioma bearing rat at 1 to 3 mCi, iv after 5 mins; assay type: ADME, organism-based; details: in vivo; summary of the method: as §1
Plasma [8] = assay: Biodistribution in plasma of 9L-glioma bearing rat at 1 to 3 mCi, iv after 5 mins; assay type: ADME, organism-based; details: in vivo; summary of the method: as §1
[9] = Biodistribution in R-Atrium of 9L-glioma bearing rat at 1 to 3 mCi, iv after 5 mins; assay type: ADME, organism-based, Right cardiac atrium; details: in vivo; summary of the method: as §1
Septum [10] = assay: Biodistribution in septum of 9L-glioma bearing rat at 1 to 3mCi, iv after 5 mins; assay type: ADME, organism-based; details: in vivo; summary of the method: as §1
[11] = Biodistribution in L-ventricle of 9L-glioma bearing rat at 1 to 3mCi, iv after 5 mins; assay type: ADME, organism-based, Heart left ventricle; details: in vivo; summary of the method: as §1
[12] = Biodistribution in R-ventricle of 9L-glioma bearing rat at 1 to 3 mCi, iv after 5 mins; assay type: ADME, organism-based, Heart right ventricle; details: in vivo; summary of the method: as §1
[13] = Biodistribution in A-V-node of 9L-glioma bearing rat at 1 to 3 mCi, iv after 5 mins; assay type: ADME, organism-based; details: in vivo; summary of the method: as §1
Solar plexus [14] = assay: Biodistribution in solar plexus of 9L-glioma bearing rat at 1 to 3 mCi, iv after 5 mins; assay type: ADME, organism-based; details: in vivo; summary of the method: as §1
[15] = Biodistribution in skeletal muscle of 9L-glioma bearing rat at 1 to 3 mCi, iv after 5 mins; assay type: ADME, organism-based, Muscle tissue; details: in vivo; summary of the method: as §1
9L [16] = assay: Biodistribution in tumor of 9L-glioma bearing rat at 1 to 3 mCi, iv after 5 mins; assay type: ADME, organism-based; details: in vivo; summary of the method: as §1
Blood [17] = assay: Biodistribution in blood of 9L-glioma bearing rat at 1 to 3 mCi, iv after 30 mins; assay type: ADME, organism-based; details: in vivo, 0.5 h
Summary of the method: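 Blood was weighed and gamma-counted with decay correction, and results are expressed as %ID/g. Total blood activity assumed a blood mass of 7% of body mass. n = 3, mean.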

Plasma [18] = assay: Biodistribution in plasma of 9L-glioma bearing rat at 1 to 3 mCi, iv after 30 mins; assay type: ADME, organism-based; details: in vivo, 0.5 h
Summary of the method: (§2)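 At 30 min they were decapitated under halothane anaesthesia. Tissues were excised, weighed and gamma-counted with decay correction. Values are %ID/g, averaged over three rats.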

Brain [19] = assay: Biodistribution in brain of 9L-glioma bearing rat at 1 to 3 mCi, iv after 30 mins; assay type: ADME, organism-based; details: in vivo, 0.5 h; summary of the method: as §2
Lung [20] = assay: Biodistribution in lung of 9L-glioma bearing rat at 1 to 3 mCi, iv after 30 mins; assay type: ADME, organism-based; details: in vivo, 0.5 h; summary of the method: as §2
Liver [21] = assay: Biodistribution in liver of 9L-glioma bearing rat at 1 to 3 mCi, iv after 30 mins; assay type: ADME, organism-based; details: in vivo, 0.5 h; summary of the method: as §2
Kidney [22] = assay: Biodistribution in kidney of 9L-glioma bearing rat at 1 to 3 mCi, iv after 30 mins; assay type: ADME, organism-based; details: in vivo, 0.5 h; summary of the method: as §2
[23] = Biodistribution in urine of 9L-glioma bearing rat at 1 to 3 mCi, iv after 30 mins; assay type: ADME, organism-based; details: in vivo, 0.5 h
Summary of the method: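 At 30 min, urine was drawn from the bladder by syringe after decapitation under halothane. Radioactivity was gamma-counted with decay correction and expressed as % of injected dose. Mean of three rats.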

[24] = Biodistribution in L-Atrium of 9L-glioma bearing rat at 1 to 3 mCi, iv after 30 mins; assay type: ADME, organism-based, Left cardiac atrium; details: in vivo, 0.5 h; summary of the method: as §2
[25] = Biodistribution in R-Atrium of 9L-glioma bearing rat at 1 to 3 mCi, iv after 30 mins; assay type: ADME, organism-based, Right cardiac atrium; details: in vivo, 0.5 h; summary of the method: as §2
Septum [26] = assay: Biodistribution in septum of 9L-glioma bearing rat at 1 to 3 mCi, iv after 30 mins; assay type: ADME, organism-based; details: in vivo, 0.5 h; summary of the method: as §2
[27] = Biodistribution in L-ventricle of 9L-glioma bearing rat at 1 to 3 mCi, iv after 30 mins; assay type: ADME, organism-based, Heart left ventricle; details: in vivo, 0.5 h; summary of the method: as §2
[28] = Biodistribution in R-ventricle of 9L-glioma bearing rat at 1 to 3 mCi, iv after 30 mins; assay type: ADME, organism-based, Heart right ventricle; details: in vivo, 0.5 h; summary of the method: as §2
[29] = Biodistribution in A-V-node of 9L-glioma bearing rat at 1 to 3 mCi, iv after 30 mins; assay type: ADME, organism-based; details: in vivo, 0.5 h; summary of the method: as §2
Solar plexus [30] = assay: Biodistribution in solar plexus of 9L-glioma bearing rat at 1 to 3 mCi, iv after 30 mins; assay type: ADME, organism-based; details: in vivo, 0.5 h; summary of the method: as §2
[31] = Biodistribution in skeletal muscle of 9L-glioma bearing rat at 1 to 3 mCi, iv after 30 mins; assay type: ADME, organism-based, Muscle tissue; details: in vivo, 0.5 h; summary of the method: as §2
9L [32] = assay: Biodistribution in tumor of 9L-glioma bearing rat at 1 to 3 mCi, iv after 30 mins; assay type: ADME, organism-based; details: in vivo, 0.5 h; summary of the method: as §2
[33] = Ratio of biodistribution in tumor to blood of 9L-glioma bearing rat at 1 to 3 mCi, iv after 30 mins; assay type: ADME, organism-based; details: tumour, 0.5 h
[34] = Ratio of biodistribution in tumor to muscle of 9L-glioma bearing rat at 1 to 3 mCi, iv after 30 mins; assay type: ADME, organism-based; details: in vivo, 0.5 h

Compound `C[N+]1(C)CCOC(O)(c2ccc(-c3ccc(C4(O)C[N+](C)(C[18F])CCO4)cc3)cc2)C1.O=S(=O)([O-])C(F)(F)F.[I-]` (centres undefined) has a Drug uptake [1] of 0.824 % ID/g, a Drug uptake [2] of 10.2 % dose and a Drug uptake (Kidney [3]) of 8.676 % ID/g. The Drug uptake (Liver [4]) was 1.228 % ID/g, the Drug uptake (Lung [5]) was 0.944 % ID/g and the Drug uptake (Brain [6]) was 0.042 % ID/g. For the same compound, the Drug uptake (Blood [7]) was 1.467 % ID/g, the Drug uptake (Plasma [8]) was 3.732 % ID/g and the Drug uptake [9] was 2.023 % ID/g. For the same compound, the Drug uptake (Septum [10]) was 0.53 % ID/g, the Drug uptake [11] was 0.438 % ID/g and the Drug uptake [12] was 0.734 % ID/g. For the same compound, the Drug uptake [13] was 5.607 % ID/g, the Drug uptake (Solar plexus [14]) was 1.186 % ID/g and the Drug uptake [15] was 0.194 % ID/g. It also gave a Drug uptake (9L [16]) of 0.952 % ID/g, a Drug uptake (Blood [17]) of 0.378 % ID/g and a Drug uptake (Plasma [18]) of 1.272 % ID/g. For the same compound, the Drug uptake (Brain [19]) was 0.03 % ID/g, the Drug uptake (Lung [20]) was 0.533 % ID/g and the Drug uptake (Liver [21]) was 1.536 % ID/g. The Drug uptake (Kidney [22]) was 5.935 % ID/g, the Drug uptake [23] was 27.6 % dose and the Drug uptake [24] was 0.767 % ID/g. For the same compound, the Drug uptake [25] was 0.999 % ID/g, the Drug uptake (Septum [26]) was 0.262 % ID/g and the Drug uptake [27] was 0.253 % ID/g. For the same compound, the Drug uptake [28] was 0.243 % ID/g, the Drug uptake [29] was 0.6 % ID/g and the Drug uptake (Solar plexus [30]) was 1.009 % ID/g. The Drug uptake [31] was 0.123 % ID/g, the Drug uptake (9L [32]) was 0.359 % ID/g and the Ratio [33] was 0.978. It also gave a Ratio [34] of 3.024.
